Data: ChEMBL document CHEMBL4513216, “Probing the Open Global Health Chemical Diversity Library for Multistage-Active Starting Points for Next-Generation Antimalarials” (ACS Infect Dis, 2020)

Assay: Toxicity liver stage against HepG2, at 10uM
Type: cell-based
Design: test concentration 10 uM, cell line HepG2-A16-CD81EGFP
Conditions: human, HepG2-A16-CD81EGFP cells; read-out: INHIBITION
Summary of the method: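 Uninfected HepG2-A16-CD81EGFP cells, 3 × 10^3 per well, 1536-well, plated on prespotted compound at 10 μM final, parasite-free screening media added to match infected plates; puromycin 10 μM positive, DMSO 0.5% negative; run in parallel with 48 h PbLuc assay at 37 °C, 5% CO2; viability by CellTiter-Glo luminescence, normalized to controls.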

SMILES	cytotoxicity at 10 µM [%]
COc1ccc2c(c1)CN(C)C(=O)CCN2CC(O)C(C)(C)C (centres undefined)	4.17
Cn1ccc2ccc(C(=O)N3CC[C@@]4(O)CCCC[C@H]4C3)cc21	-46.6
CC(C)c1ccc2c(c1)C1(CC(=O)Nc3[nH]ncc31)C(=O)N2C (centres undefined)	-0.582
Cn1cc(C2SCC(=O)Nc3c2cnn3C(C)(C)C)cn1 (centres undefined)	-6.24
CCSc1ccccc1C(=O)NCCn1nc(C(F)(F)F)n(C)c1=O	6.83
O=C(CN1CCC(c2nnc(C(F)(F)F)o2)CC1)Nc1cccc(Cl)c1	-1.53
Cc1nc(CO[C@@H]2CN(Cc3ccco3)[C@@H]3COC[C@@H]32)cs1	5.66
Cc1nc([C@H]2C[C@@H]3CCN(C(=O)c4ccnnc4)C[C@H]3O2)sc1C	1.01
CN1CCCN(Cn2nc(-c3ccccc3F)ccc2=O)CC1	9.77
CCOC(=O)CSc1ccc(-c2nc(C)no2)cn1	-15.2
Cc1noc(C2CCN(c3oc(C)nc3C#N)CC2)n1	-6.32
CCOC1Sc2nnc(C)n2N=C1c1ccc(Br)cc1 (centres undefined)	-2.92
Cc1c(Cn2cc(Cl)c(N)n2)cnn1C	-5.18
Cc1sc(Oc2ccccc2Cl)nc1C(=O)O	1.95
CC1(c2ncc(CN3CCOCC3)cn2)CCCCO1 (centres undefined)	6.08
Cc1cc(-c2cc(N)c(=O)n(CC(=O)NC3CCCC3)n2)c(C)o1	4.39
CN(C)Cc1cnc(C2CCN(C(=O)c3ccc(F)cc3)C2)[nH]1 (centres undefined)	-1.92
Nc1cc(-c2c[nH]nc2C2CCCN2CCCc2ccccc2)ccn1 (centres undefined)	3.75
CC(=O)OCc1ccc(CN2CCCCCC2c2cc(C)no2)o1 (centres undefined)	-13.1
O=C(C1CCCC1)N1CCCC(c2nc(O)cc(-c3ccncc3)n2)C1 (centres undefined)	-16.9
Cc1cc(C)n(CC2CCCN2Cc2ccc(F)cc2C#N)n1 (centres undefined)	7.77
CCN(CC(O)c1ccc(C)cc1)C(=O)NC(C)C (centres undefined)	-7.74

SMILES	cytotoxicity at 10 µM [%]
Cc1ccc(Br)cc1NC(=O)NC1CCC2(C1)OCCO2 (centres undefined)	15.6
COc1ccncc1NC(=O)C1(c2ccc(F)cc2)CCC1	1.52
CCC(CNC(=O)c1cccc(S(=O)(=O)NC)c1)N1CCCC1 (centres undefined)	-4.18
Cc1ccccc1C(NC(=O)CCCS(C)(=O)=O)C(C)(C)C (centres undefined)	-9.4
COc1ccc(CNC2CCC(O)CC2)cc1OCCCC#N (centres undefined)	-2.56
Cc1nnc(NCC(c2ccco2)N2CCCCC2)c(C#N)c1C (centres undefined)	-5.23
Cc1ncc2c(n1)CN(Cc1cn3ccsc3n1)CC2	-9.06
N#CCCN(CCC#N)C(=O)c1ccc(COc2ccccc2C#N)o1	-16.6
Cc1nn(CCO)c(C)c1CNC1CCCCc2ccccc21 (centres undefined)	-2.42
O=C(O)c1csc(S(=O)(=O)Nc2c(F)cccc2-n2cccn2)c1	-7.32
N#Cc1cccc(CNC(=O)NC2CCN(CC(F)F)CC2)c1	4.16
O=C(c1ccoc1)N1CCN(Cc2ccccc2F)CC1	-13.2
Cc1n[nH]c(C2CN(C(=O)c3ccc4c(c3)COC4)CCO2)n1 (centres undefined)	17.4
Cc1cccc(-c2noc(CN3CCc4c(ncn4C4CC4)C3)n2)c1	4.95
CN1CCC(N(C)C(=O)CCc2ccc(F)c(F)c2)C1=O (centres undefined)	-17.7
CN(Cc1nccn1C)S(=O)(=O)Cc1cccc(C#N)c1	4.16
CCN1CCN(S(=O)(=O)c2cn(C(C)C)cn2)c2ccccc21	-4.3
CN(C)S(=O)(=O)c1ccc(CSCC(=O)NC(C)(C)C)o1	-1.82
Cc1ccc(C(NCC(=O)N2CCNC(=O)C2)C(F)(F)F)cc1 (centres undefined)	-8.3
COc1ccc(NC(C)c2nnnn2-c2ccccc2)cn1 (centres undefined)	3.99
CCC1c2ccccc2CCN1CCNS(C)(=O)=O (centres undefined)	5.56
COCCOCCNc1cncc(Br)c1	-1.33

SMILES	cytotoxicity at 10 µM [%]
Cn1cc(C(=O)O)c(-c2ccc(F)cc2F)n1	-4.03
Cc1cc(C(=O)Nc2ccn(CCCN3CCCC3)n2)c(C)o1	-7.12
COc1ccccc1CNC(=O)C1=NN(c2ccc(C)cc2)C(=O)CN1	25.1
C[S+]([O-])CCCNC(=O)c1cc(Br)c2c(c1)OCCO2 (centres undefined)	16.9
Cc1cc(C(=O)N2CCCC(n3ccnc3C)C2)c(C)s1 (centres undefined)	-16
CS(=O)(=O)NCc1nnc2n1CCN(Cc1nccs1)C2	-75.7
CC(C)N1CCO[C@H]2CN(C(=O)c3ccc(N(C)C)cc3)C[C@H]21	3.19
CCc1c(C(=O)N2CCC3(CC(=O)NC3=O)C2)csc1C (centres undefined)	1.62
CN(C)C(=O)c1cn2cc(-c3cccc(Cl)c3)n(CC3CC3)c(=O)c2n1	-1.62
Cc1cccc(CN2CCN(C(=O)c3cc(Cl)c[nH]c3=O)CC2)c1	1.47
NC(=O)N1CCCC(C(=O)N2CCc3c(nc(CC4CC4)[nH]c3=O)C2)C1 (centres undefined)	-13.8
C=C(C)COc1ccccc1C(=O)N1CCC2(CC1)CN(C)CCN2C	-50.2
Cc1n[nH]c(C)c1CCNC(=O)Nc1ccc2c(c1)COC2	-20.4
CC(=O)N1C[C@H](NS(=O)(=O)Cc2cccc(Cl)c2)[C@@H](C(C)C)C1	-1.73
Cc1cccnc1N1CCN(C(=O)C(C)n2ccnc2C(C)C)CC1 (centres undefined)	-10.3
CCc1cnc(N)nc1NC(C)c1cnn(C)c1 (centres undefined)	-0.333
Cc1ocnc1C(=O)N1CCN(Cc2ccccc2)[C@@H]2CS(=O)(=O)C[C@@H]21	-1.26
Cc1nc(CN(C)C(=O)c2cc(C)sc2NC(=O)C(C)(C)C)no1	3.81
O=C(Cc1ccncc1)N(CCO)CCSc1ccc(Cl)cc1	2.59
O=C(c1ccccc1C(F)(F)F)N1CC[C@@H](N2CCC(O)CC2)[C@H](O)C1	-2.49
Cc1ccc(C(=O)N2C[C@@H](NS(C)(=O)=O)[C@H](C(C)C)C2)cc1O	-2.62
Cc1ccc(N2CCN(C(=O)C3CN(C)C(=O)N3)CC2=O)cc1 (centres undefined)	-2.61

SMILES	cytotoxicity at 10 µM [%]
CCCn1ncc(C(=O)N(Cc2cccnc2)C[C@@H]2CCC(=O)N2)c1C	7.69
COCCN(C)C(C(=O)O)c1cc(Cl)ccc1OC (centres undefined)	-6.92
CNc1cc(C)nc(N2CCC3(CC2)[C@H](O)C[C@@H]3O)n1	-17.5
CCOc1ccccc1-n1c(-c2cn(CC)nc2C)n[nH]c1=O	2.81
Cc1cc(C(=O)N2C[C@@H](CN3CCCCC3)[C@@H](CO)C2)ccc1O	0.251
CCCc1ncc(CN(CCOC)Cc2cccs2)cn1	-0.683
Cc1cccc2c1nc(COCC(=O)O)n2-c1ccsc1	-0.793
CCCn1ccnc1CN1C[C@@H](CN2CCCCC2)[C@@H](CO)C1	0.945
CNC(=O)[C@@H]1C[C@H](N)CN1S(=O)(=O)c1cc(C)c(Cl)cc1C	-0.869
Cc1cc(NC(=O)CNCc2csc(-c3ncccn3)n2)ccc1Cl	-7.21
O=C1CC(NCc2ccccn2)CN1CCc1ccc(F)cc1 (centres undefined)	7.18
O=C(CCCn1ccnc1)N1CCC2(CC1)[C@H](O)C[C@@H]2OCCO	3.31
O=C1N(Cc2cccc(F)c2F)CCCC1(O)CN1CCCOCC1 (centres undefined)	18.3
Cc1ccc(NC2CCN(C(=O)c3ccc4c(c3)CCC4)CC2)nn1	-8.19
Cc1cc(C)c(CNC(=O)N(C)Cc2cccc(F)c2)c(=O)[nH]1	-1.62
c1ccc(-c2nc(CN3CCOC(Cn4cncn4)C3)cs2)cc1 (centres undefined)	-4.33
CC(C)(C)c1n[nH]c(C2CN(C(=O)CCc3ccco3)CCO2)n1 (centres undefined)	-8.24
COc1cc(CNCCn2cc(C)cn2)cc2c1OCCO2	-9.07
c1ccc(-c2nc(CN3CCCC3Cn3cncn3)no2)cc1 (centres undefined)	-7.22
CC(=O)NCc1ccc(C(=O)NC2CCc3nc(C)cn3C2)o1 (centres undefined)	-3.81
Cc1nccn1C1CCCN(C(=O)c2ccnc(-n3ccnc3)c2)C1 (centres undefined)	0.998
COCCN1CCC(CNCc2c[nH]nc2C(C)(C)C)CC1	-17

SMILES	cytotoxicity at 10 µM [%]
Cc1cccc(CN(C)Cc2nc3c(cnn3C)c(=O)[nH]2)c1	-8.08
CCn1cc(NC(=O)NCC(c2cccc(F)c2)N(C)C)cn1 (centres undefined)	0.633
CCC(O)CN1CCN(C(=O)c2cccn2Cc2ccccc2)CC1 (centres undefined)	-8.03
C1CC(c2noc(C3CC3)n2)CN(Cc2noc(C3CC3)n2)C1 (centres undefined)	-5.16
COCc1nc(C(=O)N2CCCC(n3cccn3)C2)cs1 (centres undefined)	-7.42
CC(C)CCCNC(=O)Nc1ccc(F)c(C(N)=O)c1	-2.73
COCCc1noc(CN2CCCCC2Cn2nc(C)cc2C)n1 (centres undefined)	0.962
NCCc1cc(N2CCOCC2)nc(NC2CC2)n1	0.881
Cc1cc(N2CCN(Cc3cn(C)nc3C)CC2)cc(C2CCNC2)n1 (centres undefined)	0.39
OCCN(Cc1ccncc1)CC1(c2ccc(Cl)cc2)CCCC1	13.8
CN1CC[C@H]2OCC[C@@H](C(=O)NCc3ccco3)[C@@H]2C1	-78
CNC(=O)[C@H]1C[C@@H]2CCN(CCc3ccccc3)C[C@@H]2O1	-81.7
CN1CC(=O)N(c2cccc(F)c2)CC12CCN(Cc1cnn(C)c1)C2 (centres undefined)	-5.87
c1ccc(OC[C@]23COC[C@H]2CN(Cc2ccoc2)C3)nc1	-8.63
Cc1nc(CN2CC3(CCN(c4ncccn4)C3)CC2=O)cs1 (centres undefined)	5.31
COCCO[C@H]1CCN(C(=O)c2ccno2)[C@H]1Cc1ccncc1	-78.1
O=S(=O)(NCC1COCc2c(-c3ccncc3)nnn2C1)C1CC1 (centres undefined)	-80.9
CCOc1ncccc1Cn1cc2[nH]cccc-2c1=O	1.93
Cc1cccc(C(=O)N2C[C@@H]3CC[C@H]2CN(S(=O)(=O)N(C)C)C3)n1	7.4
O=C1C[C@@H]2CC[C@H](CN1)N2C1CSCCSC1	-2.26
O=C(c1ccco1)N1C2CCC(O)(CC2)C1CN1CCOCC1 (centres undefined)	6.93
